STAT1 inh: STAT1 signaling inhibitors, primary screen, cell-based, HTS, luciferase reporter; inhibition, % at 5.5 µM; NIH 3T3 STAT1-luciferase reporter, IFN-gamma, luminescence; 200,000 tested, 0.35% active;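 active = inhibition above a set limit, the mean inhibition across all tested compounds plus 3 SD, cut at about 34% in these data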
STAT3 activator: IL-6 driven STAT3 reporter potentiators, primary screen, U3A cells, luciferase, luminescence, MLSCN library. IL-6 STAT3-luciferase reporter; 100% = signal with IL-6 EC80 alone. activation (% of control), % at 5.6 µM. 190,000 tested, 0.91% active. AID 871, 2007;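 active = activation above the screen-wide mean of compound activation plus 3 SD, cut at about 130% in these data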
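System – human U3A cells carrying STAT3-luciferase construct · Probe or stimulus – Interleukin-6, 33 ng/mL · Schedule – compound 1 h, then IL-6 6 h at 37 °C · Signal – luminescence from STAT3-driven luciferase reporter · Evaluation – percent of IL-6-only median luminescence · Benchmarks – IL-6-only high control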
NF-kB neuron act: activators of NF-kB expression in neurons, primary screen, cell-based, HTS | 190,000 tested, 1.6% active | human neuronal cells, NF-kB reporter expression; active compounds read high | fold change at 12.5 µM; in the data active = fold change above about 3.3
APP 5'UTR act: activators of APP 5'UTR luciferase reporter, primary screen, SH-SY5Y cells; SH-SY5Y APP 5'UTR luciferase reporter, luminescence; zero percent = DMSO vehicle wells; activation, % at 2 µM; 190,000 tested, 1% active; AID 1276, 2008;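 active = activation above a set limit, based on mean plus 3 SD of controls, cut at about 140% in these data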
STAT3 inh-1: IL-6 driven STAT3 reporter inhibitors, primary screen, U3A cells, luciferase, luminescence, MLSCN library | IL-6 STAT3-luciferase reporter; host cell line lacks STAT1 | inhibition, % at 5.5 µM | 190,000 tested, 0.89% active | AID 862, 2007;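 active = inhibition above the mean inhibition across all screened compounds plus 3 SD, cut at about 44% in these data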
STAT1 act: STAT1 signaling activators, primary screen, cell-based, HTS, luciferase reporter; NIH 3T3 STAT1-luciferase reporter, IFN-gamma, luminescence; 100% = IFN-gamma alone, no compound; activation (% of control), % at 5.5 µM; 200,000 tested, 2.6% active; AID 932, 2007;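 active = activation above the screen-wide mean activation plus 3 SD, cut at about 130% in these data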
STAT3 inh-2: STAT3 reporter inhibitors, retest of hits, confirmation, U3A cells, luciferase, luminescence; AID 1265, 2008; inhibition, % at 5.7 µM; 1,200 tested, 45% active; IL-6 STAT3 luciferase reporter; cell line lacks STAT1; shares compounds with STAT3 inh-1;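 active = inhibition above the hit cutoff computed for the primary STAT3 screen, cut at about 44% in these data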
NFkB inh 2: NF-kB reporter inhibitors in human cells, confirmation, counter-screen for STAT3 inhibitor project, cell-based, HEK293T, luciferase, TNF-alpha stimulus | shares compounds with STAT3 inh-1 | TNF-alpha induced | inhibition, % at 5.7 µM | 1,200 tested, 36% active;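 active = inhibition above the mean of solvent-only control wells plus 3 SD, cutoff set per campaign, cut at about 13% in these data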
STAT1 inh STAT3c: STAT1 reporter inhibitors, IFN-gamma induced, confirmation, counter-screen for STAT3 inhibitor project, cell-based, NIH 3T3, luciferase luminescence | NIH 3T3 STAT1-luciferase reporter | inhibition, % at 5.7 µM | shares compounds with STAT3 inh-1 | AID 1317, 2008 | 1,200 tested, 27% active;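 active = inhibition above the mean plus 3 SD of solvent-only control wells, limit set per screening run, cut at about 16% in these data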
Numbers stand for hits; – = inactive; · = no result shown. Hits are enriched below; roughly 5.1% of the tested compounds scored in any of these assays.

SMILES | STAT1 inh | STAT3 activator | NF-kB neuron act | APP 5'UTR act | STAT3 inh-1 | STAT1 act | STAT3 inh-2 | NFkB inh 2 | STAT1 inh STAT3c
O=C(CCl)Nc1cc(-c2ccccc2)nn1-c1ccccc1 | – | – | – | – | 48 | – | – | – | –
N/C(=N\OC(=O)COc1ccc(Br)cc1)c1ccncc1 | – | – | – | – | – | – | · | · | ·
Cc1nc(C)c(NC(=O)OC(C)C)cc1NC(=O)OC(C)C | – | – | – | – | – | – | · | · | ·
Cn1c(CN2CCCCC2)nc2cc(NC(=O)c3cccc(Br)c3)ccc21 | – | – | – | – | 63 | – | 51 | – | –
COc1cc(N)c(Cl)cc1NC(=O)c1ccccc1 | – | – | – | – | – | – | · | · | ·
CCOc1ccc(N/C=C/C(=O)c2ccccc2)c([N+](=O)[O-])c1 | – | – | – | 157 | 85 | – | 59 | 45 | –
COc1ccc(C(C)=O)cc1CSc1nncn1-c1ccccc1 | – | – | – | – | – | – | · | · | ·
O=C(CN1CCC(c2nc3ccccc3s2)CC1)NCc1cccs1 | – | – | – | – | 46 | – | – | – | –
CC(=O)c1cn(CC(=O)Nc2ccccc2C)c2ccccc12 | – | – | – | – | 44 | – | 44 | – | –
CCn1c(SCC(=O)N2CCN(c3ccccc3)CC2)nnc1-c1c[nH]c2ccccc12 | – | – | – | – | 51 | – | – | – | –
O=C1c2nccnc2C(=O)N1c1ccc(F)cc1 | – | – | – | – | – | – | · | · | ·
Cc1ccnc(NC(=O)c2cccc(NS(=O)(=O)c3ccccc3C)c2)c1 | – | – | – | – | – | – | · | · | ·
CCOc1ccc(-c2nnc(-c3ccccc3)o2)cc1 | – | – | 4.25 | – | 65.8 | – | – | – | –
COc1ccc(/C=N/Nc2nc3ccccc3s2)cc1O | – | – | 4.6 | 136 | 60 | – | – | – | –
O=C(c1ccc(F)cc1)N1CCN=C1c1ccccc1 | – | – | – | – | – | – | · | · | ·
Cc1ccc(-c2nc3ccc([N+](=O)[O-])cc3[nH]2)cc1 | – | – | 5.9 | 152 | 77 | – | – | – | –
CCOc1ccc(/C=N/Nc2ccccn2)cc1 | – | – | 8.21 | 182.1 | 49.5 | – | – | – | –
O=C(N/N=C/c1cccnc1)c1ccc2c(c1)OCCO2 | – | – | – | – | – | – | · | · | ·
COc1ccc(NC(=O)CSc2ncccc2C(=O)OC(C)C)cc1OC | – | – | – | – | 51 | – | – | – | 17
CC(C)c1nnc(NC(=O)c2c(O)c3cccc4c3n(c2=O)CCC4)s1 | – | – | – | – | – | – | · | · | ·
O=C(Nc1ccncc1)c1ccc2c(c1)C(=O)N(C1CCCCC1)C2=O | – | – | – | – | 75 | – | 66 | – | –
Cc1ccccc1N=CC=C1OC(C)(C)C(C)(C)O1 | – | – | – | – | – | – | · | · | ·
O=C(N/N=C/c1ccc(C(F)(F)F)cc1)c1ccc(O)cc1 | – | – | – | – | – | – | · | · | ·
O=C(Nc1cccc(O)c1)C(=O)Nc1ccccn1 | – | – | – | 155 | 71 | – | 51 | – | –
CCn1cc(CN2CCc3c([nH]c4ccccc34)C2c2ccc(F)c(OC)c2)c(C)n1 (stereo unspecified) | – | – | – | – | – | – | · | · | ·
SMILES | STAT1 inh | STAT3 activator | NF-kB neuron act | APP 5'UTR act | STAT3 inh-1 | STAT1 act | STAT3 inh-2 | NFkB inh 2 | STAT1 inh STAT3c
O=C(CN1C(=O)C(c2ccc(F)cc2)=NC12CCCC2)Nc1ccc(F)cc1 | – | – | – | – | 58 | – | 54 | 14 | 22
Cc1ccc(-c2nc3n(n2)Cc2ccccc2-3)cc1 | – | – | 4.2 | 197 | 49 | – | – | 18 | –
O=C(Nc1ccc(N2CCN(C(=O)c3ccc(Cl)cc3)CC2)cc1)c1cc2ccccc2o1 | – | – | – | · | 70 | – | 65 | 19 | –
O=C1c2ccccc2-c2nnc(-c3ccc(F)cc3)cc21 | – | – | 4.5 | 144 | 56 | – | 47 | 19 | –
c1ccn2c(c1)nc1c2nc2ccccn21 | – | – | – | – | – | – | · | · | ·
Nc1nc(Br)c2c(F)cccc2c1-c1ccc(F)cc1 | – | – | – | – | – | – | · | · | ·
O=C(Nc1ccc(N2CCCC2)cc1)c1cccc(F)c1 | – | – | – | 230 | 48 | – | – | – | –
c1ccc2sc(-c3ccc4c(c3)OCO4)nc2c1 | – | – | 6.3 | 168 | 70 | – | – | – | –
COC(=O)c1c(C(=O)OC)c(C)n(Cc2ccco2)c1C | – | – | – | – | – | – | · | · | ·
O=C(NC1=NCCS1)c1cc2ccccc2o1 | – | – | 4.8 | – | 64 | – | – | – | –
COc1ccc(OCC(=O)Nc2cc(-c3nn(C)c(=O)c4ccccc34)ccc2OC)cc1 | – | – | – | – | 51 | – | 48 | 22 | 25
C=CCn1c(C)cc(C2=NNC(=NC(C)(C)C)SC2)c1C | – | – | – | – | 58 | – | 45 | 28 | –
Cc1ccc2nc(-c3ccc(NC(=O)COC(=O)c4ccc(=O)[nH]c4)cc3)sc2c1 | – | – | 6.5 | 165 | 56 | 135 | – | – | –
O=C(c1cc(COc2ccc3ncccc3c2)on1)N1CCCCCC1 | – | – | – | – | 53 | – | 59 | 13 | –
CCn1cc(Cl)c(C(=O)Nc2ccccc2C(N)=O)n1 | – | – | – | – | – | – | · | · | ·
Clc1cccc2c1CCN(Cc1nc(-c3cnccn3)no1)C2 | – | – | – | – | – | – | · | · | ·
CC(Oc1ccc(-n2cnnn2)cc1)C(=O)O (stereo unspecified) | – | – | – | – | – | – | · | · | ·

Screens deposited in PubChem BioAssay by several laboratories.
